Screening results: PubChem, Sanford-Burnham Center for Chemical Genomics
In the library only some 2.3% were active in any assay of this set; here they are far more common.
MT1-MMP act inh – blocks activation of human MT1-MMP; AID 651647; HT1080 RFP-PRO-GFP cells, GFP/RFP ratio fluorescence, overnight; percent of plate control window, DMSO zero; actives 0.061% (n = 360,000); P50281; GFP/RFP ratio change, % at 20 µM;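 active means GFP/RFP ratio change of at least 30% with cell ATP level not reduced by more than half and red fluorescence within 50% of control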
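Test system: HT1080 RFP-PRO-GFP cells; Benchmarks: DMSO and RFP-L50D-GFP cell wells; Timing: cells overnight before dosing, compound overnight, 37 °C, 5% CO2; Compound: one 20 µM compound dose with 1% DMSO; Read-out: GFP/RFP fluorescence ratio.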
SUMO1 PPI mod – SUMO1-SIM interaction modulation. P63165. SUMO1 binding to a labelled peptide, TR-FRET, 1 h. inhibition, % at 20 µM. actives 0.33% (n = 360,000). AID 602429; in the data active means inhibition above about 37%
Target sequence (P63165 whole entry, looked up): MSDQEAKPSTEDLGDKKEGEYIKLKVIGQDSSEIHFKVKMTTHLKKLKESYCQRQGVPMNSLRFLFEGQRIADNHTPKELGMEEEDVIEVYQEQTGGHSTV
Rpn11 inh – inhibitors of human proteasome Rpn11. actives 0.59% (n = 360,000). inhibition, % at 20 µM. O00487. human 26S proteasome, Ub4-pepOG fluorescence polarization; 20S core pre-blocked with epoxomicin;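 active means inhibition at 20 µM, scaled to each plate's controls, above about 33%, limit read from the data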
Target sequence (O00487 whole entry, looked up): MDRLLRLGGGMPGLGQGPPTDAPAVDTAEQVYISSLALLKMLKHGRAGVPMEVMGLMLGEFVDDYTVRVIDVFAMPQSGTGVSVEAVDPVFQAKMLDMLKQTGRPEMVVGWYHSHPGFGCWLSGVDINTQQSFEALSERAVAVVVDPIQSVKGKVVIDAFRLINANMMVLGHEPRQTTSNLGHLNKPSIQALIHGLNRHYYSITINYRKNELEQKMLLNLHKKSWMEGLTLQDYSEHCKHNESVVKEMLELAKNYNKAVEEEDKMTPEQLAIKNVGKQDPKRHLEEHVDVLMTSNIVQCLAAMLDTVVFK
DNMT1 block – blocks human DNA methyltransferase DNMT1; P26358; DNMT1 molecular beacon, Hinp1I cleavage, fluorescence; inhibition (reported as % activation of signal), % at 10 µM; actives 0.83% (n = 360,000); AID 588458; in the data active means inhibition above about 50%
CSN inh – CSN deneddylation inhibition; Purified CSN, SCF-Nedd8-OG deneddylation, fluorescence polarization; inhibition, % at 12.5 µM; actives 0.38% (n = 360,000); Q92905;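 active means pattern-corrected inhibition above about 35%, with an unprinted fluorescence ratio check between 0.5 and 1.5, limit read from the data, passing the limit was not always enough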
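Schedule: reaction 90 min, room temperature / Assay system: HEK293T-derived human Csn5 enzyme / Input: Csn5 at 0.24 nM final / Measure: inhibition of Csn5 cleavage, % / Control set: substrate-only high control, full reaction low control / Technique: fluorescence polarization of the substrate / Buffer or medium: Tris/NaCl/DTT buffer, pH 7.5 / Reagent: SCFSkp2-Nedd8OG substrate at 10 nM final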
SKN-1 inh – inhibitors of C. elegans SKN-1; C. elegans VP596 Pgst-4::GFP/RFP ratio, acrylamide-induced, 24 h; inhibition, % at 21.8 µM; actives 0.49% (n = 360,000);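 active means interference check ratio from 0.5 to 1.5 plus GFP to RFP signal ratio inhibition reaching or exceeding a fixed threshold, cut at about 30% in these data, passing the limit was not always enough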
Rpn11 inh conf – Rpn11 inhibition confirmation, single concentration | shares compounds with Rpn11 inh | purified human 26S proteasome, Ub4-pepOG fluorescence polarization; proteasome pretreated with epoxomicin | inhibition, % at 20 µM | actives 29% (n = 1,900)
MMP-2 inh – MMP-2 (human) inhibition counter-screen; recombinant MMP-2, FRET peptide cleavage fluorescence; AID 602330; inhibition, % at 20 µM; shares compounds with Rpn11 inh; actives 4% (n = 1,900);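 further: human MMP-2 activated beforehand with APMA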
Thrombin FP – blocks bovine thrombin, flagging nonselective RPN11 hits | shares compounds with Rpn11 inh | bovine thrombin cleavage of Ub4-pepOG, fluorescence polarization | inhibition, % at 20 µM | actives 13% (n = 1,900);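 active means mean inhibition at least 40% at 20 µM, or signal 3 deviations below plate average, so some actives read negative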
Numbers stand for hits; i = inactive; nt = no result shown; + = active, no number. Unless noted, no stated cut-off is given here; in the data, active means inhibition above about 40%; inactive means the rest.

SMILES	MT1-MMP act inh	SUMO1 PPI mod	Rpn11 inh	DNMT1 block	CSN inh	SKN-1 inh	Rpn11 inh conf	MMP-2 inh	Thrombin FP
Cc1c(-c2ccc(F)cc2)nc(N)c(C#N)c1-c1cccnc1	i	i	i	i	i	i	nt	nt	nt
Cc1nc(SCc2nc3ccc(Br)cc3[nH]2)c2oc3ccccc3c2n1	i	i	51.7	i	i	i	44.4	i	i
O=C(c1ccco1)N1CCN(C(=O)c2cc(-c3ccncc3)nc3ccc(Br)cc23)CC1	i	i	65	i	i	i	i	i	i
Cc1cc(C)c2nc(/N=C(\N)NC(=O)Nc3ccccc3)nc(C)c2c1	i	i	47	i	i	i	i	i	i
O=C(NCc1ccco1)c1nc2c(nnn2Cc2ccccc2Cl)c(=O)[nH]1	i	i	i	i	i	i	nt	nt	nt
CCCC(=O)N1CCCC1(C)C(=O)Nc1ccc(-n2cncn2)cc1 (stereo not drawn)	i	i	i	i	i	i	nt	nt	nt
CSc1ccccc1NC(=O)COC(=O)c1ccc(-n2nc(C)cc2C)cc1	i	i	i	i	i	i	nt	nt	nt
O=C(NC(=S)Nc1cccc(NC(=S)NC(=O)c2ccccc2)c1)c1ccccc1	i	i	40	i	i	i	i	49	i
CC(C)CN(C(=O)COC(=O)CCSc1ccc(Cl)cc1)c1c(N)n(Cc2ccccc2)c(=O)[nH]c1=O	i	i	i	i	i	i	nt	nt	nt
Cc1ccc(CNC(=O)/C=C/c2ccc(Br)o2)cc1	i	i	i	i	i	i	nt	nt	nt
NC(CCc1ccccc1)c1csc(Nc2nncc3ccccc23)n1 (stereo not drawn)	i	i	i	i	i	i	nt	nt	nt
CC(C)CC1C(=O)N(Cc2cn(CC3CCCCC3)nn2)CCS(=O)(=O)N1Cc1ccc(-c2ccncc2)cc1 (stereo not drawn)	i	i	i	i	i	i	nt	nt	nt
COc1ccc(C2C(C#N)=C(N)Oc3cc(O)ccc32)cc1Cl (stereo not drawn)	i	i	59	i	i	i	i	i	i
O=C(O)CC/C(=C\c1ccc(N2CCCC2)c([N+](=O)[O-])c1)c1nc2ccccc2s1	i	i	i	i	i	i	nt	nt	nt
Cc1ccc2c(C)c(C(=O)N3CCC(C(N)=O)(N4CCCCC4)CC3)oc2c1C	i	i	i	i	i	i	nt	nt	nt
C=CCn1c(C)cc(C(=O)CSc2nnc(-c3cccc(S(=O)(=O)N(CC)CC)c3)o2)c1C	i	i	i	i	i	i	nt	nt	nt
COc1cc(/C=C2\SC(=Nc3c(C)n(C)n(-c4ccccc4)c3=O)NC2=O)ccc1O	i	i	90.0	i	i	i	i	i	i
O=C(NCc1ccccc1)C1Cc2c(-c3ccc(Cl)cc3)ccnc2O1 (stereo not drawn)	i	i	i	i	i	i	nt	nt	nt
O=C(CN1C(=O)C2C3C=CC(C3)C2C1=O)Nc1nc(SCc2ccc(Cl)cc2)n[nH]1 (stereo not drawn)	i	i	112	i	i	i	i	i	i
CCCCN(CCCNC(=O)c1ccc2c(c1)NC(=O)CN2C)c1ccccc1	i	i	i	i	i	i	nt	nt	nt
Cc1nc(N2CCCCC2)nc(N2CCCCC2)c1C=O	i	i	58	i	i	i	i	i	i
Cc1cccn2c(=O)c3cc(C(N)=S)c(=N)n(CCCN4CCOCC4)c3nc12	i	i	51	i	37	i	i	49	i
N#CC1=C(N)Oc2cc(O)c(Cl)cc2C1c1cccnc1 (stereo not drawn)	i	i	57	i	i	i	i	i	i
O=C(CN1C(=O)/C(=C/c2ccc(F)cc2)SC1=S)N1CCN(CCc2ccccn2)CC1	i	i	42	i	i	i	i	i	i
